From article PMC13022283 (Scientific Reports, 2026)

What was measured:
[1] = target: T1, h-NTPDase1 (Homo sapiens, UniProt P49961); assay: h-NTPDase activity assay; assay type: biochemical; conditions: for inhibition at 100 µM: read-out: % Inhibition h-NTPDase1
T1 sequence (P49961 1-510): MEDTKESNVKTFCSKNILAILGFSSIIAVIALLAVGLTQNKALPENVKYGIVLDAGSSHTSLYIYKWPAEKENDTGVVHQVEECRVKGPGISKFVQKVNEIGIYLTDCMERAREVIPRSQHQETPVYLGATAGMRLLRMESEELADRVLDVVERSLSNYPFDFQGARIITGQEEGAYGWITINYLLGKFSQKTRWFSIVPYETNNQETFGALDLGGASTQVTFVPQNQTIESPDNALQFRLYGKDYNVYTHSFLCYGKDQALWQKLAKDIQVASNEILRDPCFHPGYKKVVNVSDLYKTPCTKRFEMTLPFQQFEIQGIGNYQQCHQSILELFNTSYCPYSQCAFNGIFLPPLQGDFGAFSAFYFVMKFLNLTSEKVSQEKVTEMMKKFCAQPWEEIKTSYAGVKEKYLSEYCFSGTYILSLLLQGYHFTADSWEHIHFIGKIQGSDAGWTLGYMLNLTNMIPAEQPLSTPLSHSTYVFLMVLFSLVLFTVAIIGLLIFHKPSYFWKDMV

[2] = target: T2, h-NTPDase3 (Homo sapiens, UniProt O75355); assay: h-NTPDase activity assay; assay type: biochemical; conditions: for inhibition at 100 µM: read-out: % Inhibition h-NTPDase3
T2 sequence (O75355 1-529): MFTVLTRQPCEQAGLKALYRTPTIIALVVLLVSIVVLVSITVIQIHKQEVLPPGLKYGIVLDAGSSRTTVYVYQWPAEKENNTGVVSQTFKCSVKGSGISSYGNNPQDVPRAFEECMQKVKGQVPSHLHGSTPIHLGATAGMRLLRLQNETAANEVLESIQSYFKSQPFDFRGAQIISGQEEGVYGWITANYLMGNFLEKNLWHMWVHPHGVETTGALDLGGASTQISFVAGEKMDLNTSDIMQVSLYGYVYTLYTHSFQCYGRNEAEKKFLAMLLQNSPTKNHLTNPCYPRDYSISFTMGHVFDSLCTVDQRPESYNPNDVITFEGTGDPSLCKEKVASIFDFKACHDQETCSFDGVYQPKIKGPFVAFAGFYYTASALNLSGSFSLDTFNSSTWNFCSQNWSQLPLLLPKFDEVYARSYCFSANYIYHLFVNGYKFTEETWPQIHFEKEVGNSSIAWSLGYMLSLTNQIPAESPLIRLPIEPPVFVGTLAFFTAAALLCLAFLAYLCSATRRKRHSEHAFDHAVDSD
Summary of the method: (§1)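 Human NTPDase1, -2, -3 or -8 came from COS-7 cells transfected with plasmids via Lipofectamine, harvested at 44–48 h, sonicated and cleared of nuclei, with protein measured by Bradford. Enzyme per well was 12, 37, 43 or 63 ng respectively. Compound (0.1 mM final) was pre-incubated 10 min at 37 °C in 50 mM Tris–HCl, 5 mM CaCl2, pH 7.4. The reaction was started with ATP (100 µM), run 15 min, and stopped with malachite green; Pi was read at 630 nm.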

[3] = target: T3, h-NPP1 (Homo sapiens, UniProt P22413); assay: h-NPP1 activity assay; assay type: biochemical; conditions: for inhibition at 100 µM: read-out: % Inhibition h-NPP1
T3 sequence (P22413 1-925): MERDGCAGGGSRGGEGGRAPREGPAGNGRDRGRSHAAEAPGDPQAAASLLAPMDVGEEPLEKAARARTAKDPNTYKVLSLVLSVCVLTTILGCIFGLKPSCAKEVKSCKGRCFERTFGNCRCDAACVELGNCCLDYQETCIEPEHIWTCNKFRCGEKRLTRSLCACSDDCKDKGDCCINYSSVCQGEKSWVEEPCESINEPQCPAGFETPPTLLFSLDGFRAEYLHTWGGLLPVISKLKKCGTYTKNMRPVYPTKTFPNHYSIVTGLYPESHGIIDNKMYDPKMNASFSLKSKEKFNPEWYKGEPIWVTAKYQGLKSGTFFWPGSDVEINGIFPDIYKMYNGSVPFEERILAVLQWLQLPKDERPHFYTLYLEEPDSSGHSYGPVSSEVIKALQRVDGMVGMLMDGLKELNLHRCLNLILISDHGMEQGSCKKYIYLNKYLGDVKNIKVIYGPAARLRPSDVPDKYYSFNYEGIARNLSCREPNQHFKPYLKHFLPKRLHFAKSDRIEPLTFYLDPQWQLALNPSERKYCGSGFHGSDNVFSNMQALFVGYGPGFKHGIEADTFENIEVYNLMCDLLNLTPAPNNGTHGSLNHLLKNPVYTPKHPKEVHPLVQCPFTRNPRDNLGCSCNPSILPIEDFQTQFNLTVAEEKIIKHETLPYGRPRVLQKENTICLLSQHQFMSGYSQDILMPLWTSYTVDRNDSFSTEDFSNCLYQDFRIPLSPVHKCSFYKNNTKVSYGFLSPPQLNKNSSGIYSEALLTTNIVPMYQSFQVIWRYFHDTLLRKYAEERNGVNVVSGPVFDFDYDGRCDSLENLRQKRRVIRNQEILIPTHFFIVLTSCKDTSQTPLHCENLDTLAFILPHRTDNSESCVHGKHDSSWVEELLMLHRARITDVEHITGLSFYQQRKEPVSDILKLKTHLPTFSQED

[4] = target: T4, h-e5’NT (Homo sapiens, UniProt P21589); assay: h-e5’NT activity assay; assay type: biochemical; conditions: for inhibition at 100 µM: read-out: % Inhibition h-e5’NT
T4 sequence (P21589 27-574): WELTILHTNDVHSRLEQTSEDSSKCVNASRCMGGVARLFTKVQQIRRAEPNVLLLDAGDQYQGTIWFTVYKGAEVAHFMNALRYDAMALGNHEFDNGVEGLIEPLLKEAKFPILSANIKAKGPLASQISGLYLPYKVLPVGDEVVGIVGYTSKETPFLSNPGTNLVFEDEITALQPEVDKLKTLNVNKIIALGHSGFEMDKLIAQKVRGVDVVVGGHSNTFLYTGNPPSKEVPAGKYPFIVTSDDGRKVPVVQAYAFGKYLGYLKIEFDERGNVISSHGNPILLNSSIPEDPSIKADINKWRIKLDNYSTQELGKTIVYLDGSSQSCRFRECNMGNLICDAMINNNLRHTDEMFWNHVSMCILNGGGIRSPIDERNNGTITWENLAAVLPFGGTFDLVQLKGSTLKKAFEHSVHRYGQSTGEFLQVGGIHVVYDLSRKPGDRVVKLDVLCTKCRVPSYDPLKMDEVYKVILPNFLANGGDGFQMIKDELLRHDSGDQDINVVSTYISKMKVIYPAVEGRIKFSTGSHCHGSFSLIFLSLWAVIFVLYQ
Summary of the method: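 Human ecto-5′-nucleotidase from transfected COS-7 cells was pre-incubated 10 min at 37 °C with compound (0.1 mM final) in 50 mM Tris–HCl with MgCl₂ and CaCl₂, pH 7.4. The reaction was started with AMP (2 mM solution as added) and run 20 min at 37 °C. Released phosphate was detected with malachite green at 630 nm, in triplicate.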

[5] = MTT assay; assay type: cell-based, human; conditions: human, MCF-7 breast cancer cells, MCF-7, 100 μM; for cytotoxicity at 24 h, 100 µM: % Cytotoxicity ± SD; for viability at 24 h, 100 µM: % Viability
[6] = system: MCF-7 breast cancer cells; assay: MTT assay; assay type: cell-based, human; conditions: MCF-7, 100 μM, 24 h, 100 µM
[7] = system: h-NTPDases; assay: h-NTPDase activity assay, all four isoenzymes; assay type: biochemical, human
Summary of the method: as §1

[8] = target: T5, h-NTPDase2 (Homo sapiens, UniProt Q9Y5L3); assay: h-NTPDase activity assay; assay type: biochemical; conditions: for inhibition at 100 µM: read-out: % Inhibition h-NTPDase2
T5 sequence (Q9Y5L3 1-495): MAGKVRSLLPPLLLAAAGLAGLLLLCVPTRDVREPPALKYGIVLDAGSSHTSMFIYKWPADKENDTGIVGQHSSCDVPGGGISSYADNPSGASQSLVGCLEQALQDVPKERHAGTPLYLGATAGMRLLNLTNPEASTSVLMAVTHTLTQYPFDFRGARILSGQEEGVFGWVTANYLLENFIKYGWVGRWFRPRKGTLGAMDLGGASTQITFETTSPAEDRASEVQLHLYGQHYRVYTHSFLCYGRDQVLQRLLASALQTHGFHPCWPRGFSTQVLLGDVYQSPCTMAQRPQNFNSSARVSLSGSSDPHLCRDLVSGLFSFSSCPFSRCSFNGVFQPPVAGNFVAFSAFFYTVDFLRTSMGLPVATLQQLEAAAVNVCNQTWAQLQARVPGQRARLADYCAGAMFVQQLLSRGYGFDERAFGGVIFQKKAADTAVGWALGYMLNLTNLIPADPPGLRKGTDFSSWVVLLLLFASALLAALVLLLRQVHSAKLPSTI

[9] = target: T6, h-NTPDase8 (Homo sapiens, UniProt Q5MY95); assay: h-NTPDase activity assay; assay type: biochemical
T6 sequence (Q5MY95 1-495): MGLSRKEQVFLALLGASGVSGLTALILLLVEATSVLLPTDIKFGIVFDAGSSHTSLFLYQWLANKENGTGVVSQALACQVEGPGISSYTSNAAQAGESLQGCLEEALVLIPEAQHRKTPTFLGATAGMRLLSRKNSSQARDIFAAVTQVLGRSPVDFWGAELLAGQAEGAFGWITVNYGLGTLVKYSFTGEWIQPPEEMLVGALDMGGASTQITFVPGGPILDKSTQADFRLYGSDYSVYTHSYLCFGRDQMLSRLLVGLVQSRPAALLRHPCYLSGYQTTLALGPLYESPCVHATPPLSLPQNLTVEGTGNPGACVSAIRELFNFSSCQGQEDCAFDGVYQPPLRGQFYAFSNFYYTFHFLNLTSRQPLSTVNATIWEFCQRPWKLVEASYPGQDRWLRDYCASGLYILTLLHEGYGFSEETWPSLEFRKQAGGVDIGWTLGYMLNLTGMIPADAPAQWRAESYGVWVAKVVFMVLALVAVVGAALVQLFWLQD

[10] = system: h-NTPDase1, -2, -3, and -8 isoenzymes, h-NPP1, and h-e5′NT; assay: Enzymatic assays, all ectonucleotidases; assay type: biochemical, human; conditions: at 100 µM

SMILES	inhibition at 100 µM [1] [%]	inhibition at 100 µM [2] [%]	IC50 [3] [µM]	inhibition at 100 µM [3] [%]	IC50 [4] [µM]	inhibition at 100 µM [4] [%]	cytotoxicity at 24 h, 100 µM [5] [%]	viability at 24 h, 100 µM [5] [%]	% Cytotoxicity ± SD [6] [%]	activity against all four h-NTPDase isoenzymes [7]	inhibition at 100 µM [8] [%]	inhibition at 100 µM ([9]; read-out: % Inhibition h-NTPDase8, at 100 µM) [%]	% inhibition for all enzymes except h-e5′NT [10]	% Viability [6] [%]	IC50 [1] [µM]	IC50 [8] [µM]	IC50 [2] [µM]	IC50 [9] [µM]
O=C(NCc1ccc(Cl)cc1)c1ccc2ncccc2c1 [Compound 4a, N-(4-chlorobenzyl)quinoline-6-carboxamide]	37	30.6	0.23 ± 0.02	67	0.092 ± 0.02	67.9	37	62.7	37.3 ± 1.80	poor activity								
COc1ccc(CNC(=O)c2ccc3ncccc3c2)c(OC)c1 [Compound 4i, N-(2,4-dimethoxybenzyl)quinoline-6-carboxamide]	19.5	25.1			0.99 ± 0.13	54.9	41.5 ± 0.31	58.5		poor activity	39.6	29.8	less than 50%					
O=C(NCc1ccc(Cl)cc1Cl)c1ccc2ncccc2c1 [Compound 4j, N-(2,4-dichlorobenzyl)quinoline-6-carboxamide]	33.1	35.6	13.5 ± 1.24	85.5	0.44 ± 0.07	72.4	55 ± 1.36	43 to 45		poor activity	26.2			45.0				
Nc1c(S(=O)(=O)O)cc(Nc2ccc(Nc3nc(Cl)nc(Nc4cccc(S(=O)(=O)O)c4)n3)c(S(=O)(=O)O)c2)c2c1C(=O)c1ccccc1C2=O [Reactive blue 2, reference compound]															16.1 ± 1.02	24.1 ± 3.01	4.31 ± 0.41	101 ± 2.34
Cc1ccc(C(=O)Nc2ccc(S(=O)(=O)O)c3cc(S(=O)(=O)O)cc(S(=O)(=O)O)c23)cc1NC(=O)c1cccc(NC(=O)Nc2cccc(C(=O)Nc3cc(C(=O)Nc4ccc(S(=O)(=O)O)c5cc(S(=O)(=O)O)cc(S(=O)(=O)O)c45)ccc3C)c2)c1 [Suramin, reference compound]					42.1 ± 7.8													
